≈ marks a conversion by molar mass, not a printed value.
Assays:
Klebsiella pneumoniae = assay: Antibacterial activity against Klebsiella pneumoniae; format: functional
Summary of the method: (§1)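 Aerobic isolates run by CLSI broth microdilution in cation-adjusted Mueller-Hinton II broth (streptococci plus 2–5% lysed horse blood), about 5 × 10^5 CFU/ml final; 24 h at 35–37°C aerobically; MIC read as lowest concentration without visible growth.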

Escherichia coli = assay: Antibacterial activity against Escherichia coli after 24 hrs by broth microdilution method; format: functional
Summary of the method: (§2)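 CLSI broth microdilution in cation-adjusted Mueller-Hinton II broth, final inoculum about 5 × 10^5 CFU/ml for most strains; streptococci supplemented with 2–5% lysed horse blood, H. influenzae in Haemophilus test medium. Aerobic incubation at 35–37°C for 24 h; MIC = lowest concentration with no visible growth.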

Acinetobacter baumannii = assay: Antibacterial activity against Acinetobacter baumannii after 24 hrs by broth microdilution method; format: functional; summary of the method: as §2
Enterobacter sp. = assay: Antibacterial activity against Enterobacter sp.; format: functional; summary of the method: as §1
Pseudomonas aeruginosa = assay: Antibacterial activity against Pseudomonas aeruginosa after 24 hrs by broth microdilution method; format: functional; summary of the method: as §2
Neisseria gonorrhoeae = assay: Antibacterial activity against Neisseria gonorrhoeae after 24 hrs by broth microdilution method; format: functional; summary of the method: as §2
Streptococcus viridans = assay: Antibacterial activity against Streptococcus viridans after 24 hrs by broth microdilution method; format: functional; summary of the method: as §2
Streptococcus pyogenes = assay: Antibacterial activity against Streptococcus pyogenes; format: functional; summary of the method: as §1
Haemophilus influenzae = assay: Antibacterial activity against Haemophilus influenzae after 24 hrs by broth microdilution method; format: functional; summary of the method: as §2
Moraxella catarrhalis = assay: Antibacterial activity against Moraxella catarrhalis after 24 hrs by broth microdilution method; format: functional; summary of the method: as §2
Streptococcus pneumoniae = assay: Antibacterial activity against Streptococcus pneumoniae by agar dilution method; format: functional
[1] = Tmax in mouse at 50 mg/kg, sc; format: ADME, organism-based; set-up: dose 50 mg/kg, route subcutaneous; settings: in vivo
Summary of the method: (§3)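 Fasted mice given one subcutaneous dose (20 or 50 mg/kg); blood taken from groups of three at 0.08, 0.25, 0.5, 1, 2, 4, 8, 24 h. Plasma protein-precipitated with cold acetonitrile plus internal standard, LC-MS/MS (C8, positive ESI, SRM); calibration 5–15,000 ng/ml. Noncompartmental analysis of mean concentrations; AUC to last quantifiable point by linear trapezoidal rule.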

[2] = Cmax in mouse at 20 mg/kg, sc; format: ADME, organism-based; set-up: dose 20 mg/kg, route subcutaneous; settings: in vivo; summary of the method: as §3
[3] = Tmax in mouse at 20 mg/kg, sc; format: ADME, organism-based; set-up: dose 20 mg/kg, route subcutaneous; settings: in vivo; summary of the method: as §3
[4] = Cmax in mouse at 50 mg/kg, sc; format: ADME, organism-based; set-up: dose 50 mg/kg, route subcutaneous; settings: in vivo; summary of the method: as §3
Staphylococcus aureus [5] = assay: Antibacterial activity against ethidium bromide-resistant Staphylococcus aureus BSA678 after 24 hrs by broth microdilution method; format: functional; settings: BSA678, 24 h
Summary of the method: (§4)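 Broth microdilution per CLSI in cation-adjusted Mueller-Hinton II broth, final inoculum approximately 5 × 10^5 CFU/ml. Plates were incubated aerobically at 35 to 37°C for 24 h. MIC was the lowest concentration giving no visible growth. Reserpine, where used, was at a final concentration of 20 μg/ml.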

Staphylococcus aureus [6] = assay: Antibacterial activity against ethidium bromide-resistant Staphylococcus aureus BSA643 after 24 hrs by broth microdilution method; format: functional; settings: BSA643, 24 h; summary of the method: as §4
[7] = AUC (0-24 hrs) in mouse at 50 mg/kg, sc; format: ADME, organism-based; set-up: time < 24 hr, dose 50 mg/kg, route subcutaneous; settings: plasma; summary of the method: as §3
Staphylococcus aureus [8] = assay: microbe, parasite or virus in culture; settings: Mu50
Staphylococcus aureus [9] = assay: Antibacterial activity against […] Staphylococcus aureus ATCC 29213 after 24 hrs by broth microdilution method; format: functional; settings: ATCC 29213, 24 h; summary of the method: as §4
Staphylococcus aureus [10] = assay: Antibacterial activity against […] Staphylococcus aureus ATCC 29213 in presence of 20 ug/ml reserpine after 24 hrs by broth microdilution method; format: functional; settings: ATCC 29213, 24 h; summary of the method: as §4
Staphylococcus aureus [11] = assay: Antibacterial activity against ethidium bromide-resistant Staphylococcus aureus Mu50 after 24 hrs by broth microdilution method; format: functional; settings: Mu50, 24 h; summary of the method: as §4
[12] = AUC (0-24 hrs) in mouse at 20 mg/kg, sc; format: ADME, organism-based; set-up: time < 24 hr, dose 20 mg/kg, route subcutaneous; settings: plasma; summary of the method: as §3
Staphylococcus aureus [13] = assay: Antibacterial activity against ethidium bromide-resistant Staphylococcus aureus Mu50 in presence of 20 ug/ml reserpine after 24 hrs by broth microdilution method; format: functional; settings: Mu50, 24 h; summary of the method: as §4
Bacteroides fragilis = assay: Antibacterial activity against Bacteroides fragilis by agar dilution method; format: functional
Summary of the method: (§5)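 Anaerobes by CLSI agar dilution on brucella agar with hemin, vitamin K and 5% laked sheep blood; inoculum from 24-h enriched blood agar colonies resuspended in brucella broth to 0.5 McFarland. Plates incubated anaerobically at 35–37°C for 48 h.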

Cutibacterium acnes = assay: Antibacterial activity against Propionibacterium acnes; format: functional; summary of the method: as §5
Peptostreptococcus sp. = assay: Antibacterial activity against Peptostreptococcus sp. by agar dilution method; format: functional; summary of the method: as §5
Clostridioides difficile = assay: Antibacterial activity against Clostridium difficile by agar dilution method; format: functional; summary of the method: as §5
Legionella pneumophila = assay: Antibacterial activity against Legionella pneumophila after 24 hrs by broth microdilution method; format: functional
[14] = tested on: Mycoplasmoides pneumoniae; assay: Antibacterial activity against Mycoplasma pneumoniae after 24 hrs by broth microdilution method; format: functional

CC(C)(O/N=C(\C(=O)N[C@@H]1C(=O)N2C(C(=O)[O-])=C(C[n+]3ccccc3)CS[C@H]12)c1csc(N)n1)C(=O)O [CEFTAZIDIME]
MIC50 (Klebsiella pneumoniae): 32 µg/mL (≈ 58.5 µM) | MIC90 (Klebsiella pneumoniae): > 32 µg/mL | MIC50 (Escherichia coli): 0.25 µg/mL (≈ 0.457 µM) | MIC90 (Escherichia coli): 0.5 µg/mL (≈ 0.915 µM) | MIC50 (Acinetobacter baumannii): 4 µg/mL (≈ 7.32 µM) | MIC90 (Acinetobacter baumannii): > 32 µg/mL | MIC50 (Enterobacter sp.): 0.5 µg/mL (≈ 0.915 µM) | MIC90 (Enterobacter sp.): > 32 µg/mL | MIC50 (Pseudomonas aeruginosa): 2 µg/mL (≈ 3.66 µM) | MIC90 (Pseudomonas aeruginosa): 32 µg/mL (≈ 58.5 µM)

CO/N=C(\C(=O)N[C@@H]1C(=O)N2C(C(=O)O)=C(CSc3nc(=O)c(O)nn3C)CS[C@H]12)c1csc(N)n1 [CEFTRIAXONE]
MIC50 (Klebsiella pneumoniae): 16 µg/mL (≈ 28.9 µM) | MIC90 (Klebsiella pneumoniae): 32 µg/mL (≈ 57.7 µM) | MIC50 (Escherichia coli): 0.06 µg/mL (≈ 0.108 µM) | MIC90 (Escherichia coli): 0.06 µg/mL (≈ 0.108 µM) | MIC50 (Neisseria gonorrhoeae): 0.004 µg/mL (≈ 0.00721 µM) | MIC90 (Neisseria gonorrhoeae): 0.03 µg/mL (≈ 0.0541 µM) | MIC50 (Streptococcus viridans): 0.12 µg/mL (≈ 0.216 µM) | MIC90 (Streptococcus viridans): 1 µg/mL (≈ 1.8 µM) | MIC50 (Streptococcus pyogenes): 0.03 µg/mL (≈ 0.0541 µM) | MIC90 (Streptococcus pyogenes): 0.03 µg/mL (≈ 0.0541 µM) | MIC50 (Acinetobacter baumannii): 8 µg/mL (≈ 14.4 µM) | MIC90 (Acinetobacter baumannii): > 64 µg/mL | MIC50 (Enterobacter sp.): 0.12 µg/mL (≈ 0.216 µM) | MIC90 (Enterobacter sp.): > 64 µg/mL | MIC50 (Haemophilus influenzae): < 0.008 µg/mL | MIC90 (Haemophilus influenzae): 0.015 µg/mL (≈ 0.027 µM) | MIC50 (Moraxella catarrhalis): 0.5 µg/mL (≈ 0.902 µM) | MIC90 (Moraxella catarrhalis): 1 µg/mL (≈ 1.8 µM) | MIC50 (Pseudomonas aeruginosa): 64 µg/mL (≈ 115 µM) | MIC90 (Pseudomonas aeruginosa): > 64 µg/mL | MIC50 (Streptococcus pneumoniae): 0.12 µg/mL (≈ 0.216 µM) | MIC90 (Streptococcus pneumoniae): > 2 µg/mL

O=C(O)c1cn(C2CC2)c2cc(N3CCNCC3)c(F)cc2c1=O [CIPROFLOXACIN]
Tmax [1]: 30 min | Cmax [2]: 3360 ng/mL | Tmax [3]: 30 min | MIC50 (Neisseria gonorrhoeae): 0.004 µg/mL (≈ 0.0121 µM) | MIC90 (Neisseria gonorrhoeae): 0.008 µg/mL (≈ 0.0241 µM) | Cmax [4]: 7720 ng/mL | MIC (Staphylococcus aureus [5]): > 64 µg/mL | MIC (Staphylococcus aureus [6]): 128 µg/mL (≈ 386 µM) | AUC(0-t) at 24 h [7]: 14400 ng·h/mL | MIC (Staphylococcus aureus [8]): > 64 µg/mL | MIC (Staphylococcus aureus [9]): 0.25 µg/mL (≈ 0.754 µM) | MIC (Staphylococcus aureus [10]): 0.25 µg/mL | MIC (Staphylococcus aureus [11]): 32 µg/mL (≈ 96.6 µM) | AUC(0-t) at 24 h [12]: 5950 ng·h/mL | MIC (Staphylococcus aureus [13]): 32 µg/mL

CCC[C@@H]1C[C@@H](C(=O)N[C@@H]([C@H]2O[C@H](SC)[C@H](O)[C@@H](O)[C@H]2O)[C@H](C)Cl)N(C)C1 [CLINDAMYCIN]
MIC50 (Bacteroides fragilis): 1 µg/mL (≈ 2.35 µM) | MIC90 (Bacteroides fragilis): 4 µg/mL (≈ 9.41 µM) | MIC50 (Cutibacterium acnes): 0.06 µg/mL (≈ 0.141 µM) | MIC90 (Cutibacterium acnes): 0.06 µg/mL (≈ 0.141 µM) | MIC50 (Peptostreptococcus sp.): 0.25 µg/mL (≈ 0.588 µM) | MIC90 (Peptostreptococcus sp.): 1 µg/mL (≈ 2.35 µM) | MIC50 (Clostridioides difficile): 2 µg/mL (≈ 4.71 µM) | MIC90 (Clostridioides difficile): > 32 µg/mL

C[C@H]1c2cccc(O)c2C(=O)C2=C(O)[C@]3(O)C(=O)C(C(N)=O)=C(O)[C@@H](N(C)C)[C@@H]3[C@@H](O)[C@@H]21.O [DOXYCYCLINE]
MIC (Legionella pneumophila): 1 µg/mL | MIC [14]: 0.25 µg/mL
